Bioassay records: PubChem BioAssay, several laboratories
TDP2 inh = human TDP2 enzyme inhibitors, primary screen, biochemical, epi absorbance, recombinant enzyme; Tyrosyl-DNA phosphodiesterase 2 (Homo sapiens), O95551; T5PNP hydrolysis, p-nitrophenol absorbance 415 nm; inhibition, % at 12.8 µM; 370,000 compounds, 0.34% hits; AID 720702, 2013;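 active = inhibition above the mean of all tested compounds plus 3 SD, set per campaign, cut at about 25% in these data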;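 note: 0% = DMSO with enzyme and 100% = buffer with substrate but no TDP2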
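Test system: human TDP2 enzyme; Input: 120 nM TDP2 per well; Buffer or medium: Mg2+-containing Tris-HCl buffer, pH 7.5; Reagent: 5 mM T5PNP; Dosing: 12.8 µM single point, 1% DMSO; Incubation: reaction 2 h, 37 °C; Detection: p-Nitrophenol epi absorbance; Read-out: % inhibition relative to enzyme-containing and enzyme-free wells; Replicates: single well per compound.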
JMJD2C inh = inhibitors of GASC-1 histone demethylase, primary screen, biochemical, fluorescence, DELFIA europium. Lysine-specific demethylase 4C (Homo sapiens), Q9H3R0. GST-JMJD2C(1-420) H3K9me3 demethylation. inhibition, % at 2.35 µM. 330,000 compounds, 0.069% hits. AID 2099, 2009;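 active = more than half of a compound's replicate wells show inhibition beyond 50%, single wells judged on their own value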;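 note: signal counts dimethyl H3K9 product captured on neutravidin plate; 0% = median of DMSO wells and 100% = 0.3 times that DMSO median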
Apaf-1 inh = inhibitors of human Apaf-1 apoptosome, primary screen, biochemical, DEVD-Rh110 fluorescence, uHTS; Apoptotic protease-activating factor 1 (Homo sapiens), O14727; reconstituted apoptosome caspase-3 activity; inhibition, % at 20 µM; 330,000 compounds, 0.71% hits; active = inhibition of at least 40% at 20 µM;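 note: plate controls were DMSO wells for no effect and DEVD-CHO caspase inhibitor wells for full effect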
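Material: cell-free apoptosome with Apaf-1, procaspase-3 and caspase-9; Buffer or medium: Hepes pH 7.5 with detergent and BSA; Reagent: cytochrome c trigger plus (Z-DEVD)2-Rh110 caspase-3 substrate; Times: compound with Apaf-1, dATP, procaspase-3 30 min, then 50 min reaction, room temperature; Technique: Rh110 fluorescence intensity.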
GSTO1 counter = inhibitors of recombinant GSTO1, primary screen, counter-screen for RBBP9 inhibitor project, biochemical, fluorescence polarization | 300,000 compounds, 1.1% hits | activity-based probe fluorescence polarization | inhibition, % at 5.96 µM | Glutathione S-transferase omega-1 (Homo sapiens), P78417;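 active = inhibition above the campaign mean inhibition plus 3 SD, cut at about 35% in these data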;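 note: 0% = GSTO1-1 with DMSO and 100% = wells lacking GSTO1-1 enzyme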
SUMO HTRF inh = inhibitors of in vitro SUMOylation cascade, primary screen, biochemical, HTRF, uHTS; HTRF SUMOylation assay, SAE1/SAE2 + UBC9; inhibition, % at 35 µM; 290,000 compounds, 0.36% hits; AID 2006, 2009; in the data active = inhibition above about 50%, passing the limit was not always enough
PAD4 inh = human PAD4 inhibitors, primary screen, biochemical, fluorescence polarization, 1536-well format. 330,000 compounds, 0.41% hits. recombinant PAD4, RCA probe fluorescence polarization. AID 485272, 2010. Protein-arginine deiminase type-4 (Homo sapiens), Q9UM07. inhibition, % at 6.36 µM;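 active = percent inhibition above a cutoff equal to the mean of all tested compounds plus 3 SD, cut at about 15% in these data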;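 note: 0% = PAD4 with RCA probe and DMSO and 100% = probe without PAD4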
The depositor's hits bear a star; . = no result shown. An excerpt weighted towards active compounds, which were near 1.6% of everything screened.

SMILES	TDP2 inh	JMJD2C inh	Apaf-1 inh	GSTO1 counter	SUMO HTRF inh	PAD4 inh
Cc1ccc(-c2nc3ccccc3o2)cc1NC(=O)c1ccc2c(c1)OCO2	3	7	17	-5	58*	1
COCCOC(=O)c1c(N)n(CCCN2CCOCC2)c2nc3ccccc3nc12	2	-1	10	7	33	-5
COc1ccc2c(C)c(C(=O)NCC(C)O)oc2c1OC (stereo not drawn)	4	-18	0	-3	59*	-2
COC(=O)c1cccc(NS(=O)(=O)c2cccs2)c1C	-6	-6	.	0	8	0
CC(=O)Nc1ccc(C(CCCc2ccccc2)C2=CCCCC2)cc1 (stereo not drawn)	-6	.	.	.	.	.
CC(C)C(=O)N1CC[C@H]2[C@H](CCCN2Cc2ccccc2)C1	9	.	.	.	.	.
CCC(CC)C(=O)OCC(=O)NC12CC3CC(CC(C3)C1)C2	3	0	-11	37*	-1	-4
O=C(O)CSc1cc(C(=O)c2ccccc2O)cn2c(=O)c3c4c(sc3nc12)CCCC4	10	20	.	.	50*	.
Cc1ccc(S(=O)(=O)Nc2ccc3c(c2)C(=O)N([C@H](C)CO)C[C@H](C)[C@@H](CN(C)Cc2ccc(-c4ccccc4)cc2)O3)cc1	.	56*	27	.	.	2
Cn1c(=O)n(C)c2cc(S(=O)(=O)NCCc3ccccc3)ccc21	9	3	2	18	25	-4
CCCCNC(=O)C[C@H]1C[C@@]2(C(=O)OC)C(=C[C@H](C3CCCC3)O[C@@H]2C)N(Cc2ccco2)C1=O	-12	.	.	.	.	.
C/C(=N\NC(=O)c1ccccc1O)c1ccc(Br)s1	-3	38	-3	73*	5	3
COc1ccc2c(c1)-c1nc(/N=C/c3c(O)ccc4ccccc34)sc1CC2	18	4	.	.	57*	.
Cc1ccccc1N=C1N=C(N)c2ccccc21	6	60*	7	1	4	-2
O=[N+]([O-])c1ccc(/C=N/n2c(CO)nc3ccccc32)s1	3	3	-4	37*	20	-9
CCCCOCCCNC(=O)C[C@H]1C(=O)N(Cc2ccc(OC)cc2)C2=CCCCC[C@@]21C(=O)OC	-4	.	.	.	.	.
CCc1nnc(NC(=O)CSc2ccc(-c3ccco3)nn2)s1	4	21	-1	36*	28	1
COc1ccc(C(=O)/C=C/C(=O)N(CC(=O)NC2CCCCC2)Cc2ccccc2)c(O)c1	-1	-3	.	.	17	.
C/C(=C/C(=O)NCc1ccccc1)C(=O)O	-3	-3	-4	-1	52*	1
CC(CCC(C)C(C)(C)C)[C@@H]1CC[C@H]2C3C[C@H](OS(O)(=S)=S)[C@H]4C[C@H](OS(O)(=S)=S)[C@@H](OS(O)(=S)=S)C[C@]4(C)[C@H]3CC[C@]12C (stereo partly drawn) (tested in a mixture with another compound)	.	12	87*	.	.	-36
COc1ccc(-c2cc3nc4ccccc4n3c(N)c2C#N)cc1	8	6	-7	38*	57*	-5
O=c1[nH]ncc(NCCc2ccccc2)c1Cl	11	3	-21	0	2	-2
CCN(CC)S(=O)(=O)c1cccc(C(=O)NCCc2ccccc2)c1	4	-6	5	2	.	0
Oc1cc2c(cc1O)C1c3ccc(O)c(O)c3OCC1(O)C2 (stereo not drawn)	-2	.	12	49*	25	3
CCOc1ccc(CCNC(=O)c2cc3sccc3n2CC)cc1OC	4	.	.	.	.	.
SMILES	TDP2 inh	JMJD2C inh	Apaf-1 inh	GSTO1 counter	SUMO HTRF inh	PAD4 inh
O=c1c2ccccc2sn1-c1cccc(Cl)c1	-16	.	.	.	.	.
O=C1CCC[C@H]2C[C@H](NCc3ccc(F)cc3F)CC[C@]23CCCN13	-1	.	.	.	.	.
Oc1[nH]c2ccccc2c1N=NC(=S)N1CCOCC1	.	-3	-12	36*	-62	3
C=C(C)CN(CC)c1nc(N)c2c(N)nc3c(c2c1C#N)CC(=O)N3C12CC3CC(CC(C3)C1)C2	-1	1	16	26	62*	-2
N#Cc1c(N(CCO)CCO)nc(N)c2c(N)nc3c(c12)CC(=O)N3CC1CCCO1 (stereo not drawn)	13	-9	98*	32	101*	1
Cn1c(CC(=O)Nc2ccc(Cl)c(Cl)c2)n[nH]c1=S	12	9	-5	3	6	1
O=C1C=C(N(CCO)Cc2ccccc2)c2ccccc2C1=O	.	-11	.	.	64*	.
c1cc(N2CCCCC2)nc(N2CCCCC2)n1	-4	.	.	.	.	.
COc1ccc(N=C2NC(=O)/C(=C\c3ccco3)S2)cc1	6	-2	13	6	62*	-3
Cc1[nH]n(-c2ncc(-c3ccc(Cl)cc3)s2)c(=O)c1C(c1ccc(Cl)cc1)C(C#N)C#N (stereo not drawn)	.	4	21	13	70*	-9
CC(=O)CCc1ccc(OCC(O)CNC2CCCc3ccccc32)cc1 (stereo not drawn)	2	-6	65*	-7	-6	2
Cc1ccc(-c2nnc(SCC(=O)NN=Cc3c[nH]c4ccccc34)n2-c2ccccc2)cc1	-9	.	.	.	.	.
C[N+]1(C)CCC(=C2c3ccccc3CC(=O)c3sccc32)CC1	18	10	57*	32	34	-7
CC(C)(C)OC(=O)C1[C@H](O)C=CC[C@H]1S(=O)c1ccccc1 (stereo partly drawn)	-5	.	.	.	.	.
C=CCN1C(=O)[C@@H](CC(=O)NCC23CC4CC(CC(C4)C2)C3)[C@]2(C(=O)OCC)CCCCC/C=C/12	-1	.	.	.	.	.
CCc1ccc(NC(=S)NCc2cccnc2)cc1	-11	-28	-1	13	0	-1
Cc1cc(C)nc(SCC(=O)NC2=NC(=O)C(C)S2)n1 (stereo not drawn)	4	1	-3	1	3	2
COc1ccc(C(C(=O)N(C)C2CCCC2)N(Cc2ccc(F)cc2)C(=O)c2cc(C)on2)cc1OC (stereo not drawn)	8	.	.	.	.	.
CC(=O)c1cc(-c2cc(C(F)(F)F)cc(C(F)(F)F)c2)c(=O)n2c1CCC2	2	.	.	.	.	.
